Results published in article PMC8247328 (British Journal of Clinical Pharmacology, 2020).
Where a SMILES comes first, the peptide text is derived from it. [ ]: non-standard residue; d: D form.

Experiments:
[1] = test system: mitochondrial function in the visual cortex; assay: 31P-MRS of the visual cortex before, during and after visual stimulation; assay type: in vivo, human; settings: Part 2; 25 mg s.c. once daily 28 d; n=11; day 27
Summary of the method: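 At 3 T, a 6-cm 31P transmit/receive surface coil was placed over the visual cortex, positioned using a 10-mm water sphere on 1H images. Adiabatic pulse-acquire (TR 2 s, flip 90°) FIDs were collected for 4 min at rest (128 averages), 8 min during visual activation (256) and 8 min after (256). Time-domain fitting with prior knowledge gave PCr/ATP, Pi/PCr, Pi/ATP and pH. Scans ran on day −1 and 1.5 h post-dose on day 27; mixed-model ANCOVA used baseline as covariate.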

[2] = test system: peripheral blood mononuclear cells (PBMCs); assay: Mitochondrial membrane potential of PBMCs; assay type: in vivo, human; settings: for Mitochondrial membrane potential (Delta psi), contrast vs placebo (95% CI) / Percentage of dysfunctional PMBCs, contrast vs placebo (95% CI): ANCOVA; for Mitochondrial membrane potential (Delta psi), LS mean: PBMCs
Summary of the method: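 Live PBMCs were stained with JC-1 and read by flow cytometry, FL-2 for healthy and FL-1 for dysfunctional mitochondria. A fraction of cells was treated with CCCP as uncoupled positive control, and ΔΨm was calculated from FL2/FL1 ratios ×100. Blood was drawn 1 h before dosing on day 1 and 1.5 h after the final dose on day 7 (Part 1), and 1.5 h post-dose on day 27 (Part 2). Analysis was mixed-model ANCOVA with baseline as covariate.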

[3] = test system: PBMCs; assay type: cell-based, human; settings: Part 2; 25 mg s.c. once daily; after 27 days
[4] = test system: patients with early stage HD; assay: Motor assessments and UHDRS; assay type: in vivo, human; settings: Part 2; 25 mg s.c. once daily 28 d
Summary of the method: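 In Part 2 only, motor and neurocognitive tests were run at the start and 1.5 h after the final subcutaneous dose on day 28. Each parameter was analysed by mixed-model ANCOVA with treatment as fixed factor and baseline as covariate, with no multiplicity adjustment.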

[5] = test system: MPTP‐treated mice; settings: cited from earlier work
[6] = test system: rats; settings: ischaemia/reperfusion, single dose of 4 mg/kg; cited from earlier work
[7] = test system: SN4741 cells; settings: cultured SN4741 cells exposed to MPTP; cited from earlier work
[8] = Part 1, 5 mg s.c. once daily 7 d
[9] = Part 1, 5 mg s.c. once daily 7 d, n=6, day 7, 1.5 h post dose
[10] = Part 1, 15 mg s.c. once daily 7 d
[11] = Part 1, 25 mg s.c. once daily 7 d
[12] = Part 2, 25 mg s.c. once daily 28 d
[13] = Part 2, 25 mg s.c. once daily 28 d, n=11, day 27, 1.5 h post dose

N=C(N)NCCC[C@@H](NC(=O)[C@@H](N)Cc1ccccc1)C(=O)N[C@@H](Cc1ccccc1)C(=O)N[C@@H](CCCCN)C(N)=O [SBT‐020, H‐Phe‐D‐Arg‐Phe‐Lys‐NH2] (H-F[dR]FK-NH2)
PCr/ATP after visual stimulation (central 31P‐MRS), LS mean [1]: 0.9
PCr/ATP before visual stimulation (central 31P‐MRS), LS mean [1]: 0.8
PCr/ATP during visual stimulation (central 31P‐MRS), LS mean [1]: 0.8
PCr/ATP during‐after visual stimulation (central 31P‐MRS), LS mean [1]: −0.05
PCr/ATP during‐before visual stimulation (central 31P‐MRS), LS mean [1]: −0.03
Pi/ATP after visual stimulation (central 31P‐MRS), LS mean [1]: 0.2
Pi/ATP before visual stimulation (central 31P‐MRS), LS mean [1]: 0.2
Pi/ATP during visual stimulation (central 31P‐MRS), LS mean [1]: 0.2
Pi/ATP during‐after visual stimulation (central 31P‐MRS), LS mean [1]: −0.02
Pi/ATP during‐before visual stimulation (central 31P‐MRS), LS mean [1]: −0.01
Pi/PCr after visual stimulation (central 31P‐MRS), LS mean [1]: 0.2
Pi/PCr before visual stimulation (central 31P‐MRS), LS mean [1]: 0.2
Pi/PCr during visual stimulation (central 31P‐MRS), LS mean [1]: 0.2
Pi/PCr during‐after visual stimulation (central 31P‐MRS), LS mean [1]: −0.005
Pi/PCr during‐before visual stimulation (central 31P‐MRS), LS mean [1]: −0.006
Mitochondrial membrane potential (Delta psi), contrast vs placebo (95% CI) [2, 8]: 263.528 (−1151.3, 1678.31) P = .7001
Percentage of dysfunctional PMBCs, contrast vs placebo (95% CI) [2, 8]: −1.980 (−3.819, −0.141) P = .0363%
Percentage of dysfunctional PMBCs, LS mean [2, 9]: 3.82%
Mitochondrial membrane potential (Delta psi), LS mean [2, 9]: 3162.27
Mitochondrial membrane potential (Delta psi), contrast vs placebo (95% CI) [2, 10]: −16.375 (−1411.2, 1378.48) P = .9806
Percentage of dysfunctional PMBCs, contrast vs placebo (95% CI) [2, 10]: −3.002 (−4.980, −1.025) P = .0051%
Percentage of dysfunctional PMBCs, LS mean ([2]; Part 1, 15 mg s.c. once daily 7 d, n=6, day 7, 1.5 h post dose): 2.80%
Mitochondrial membrane potential (Delta psi), contrast vs placebo (95% CI) [2, 11]: 1513.21 (114.067, 2912.36) P = .0356
Percentage of dysfunctional PMBCs, contrast vs placebo (95% CI) [2, 11]: −2.052 (−3.894, −0.210) P = .0310%
Percentage of dysfunctional PMBCs, LS mean ([2]; Part 1, 25 mg s.c. once daily 7 d, n=6, day 7, 1.5 h post dose): 3.75%
Mean percentage of dysfunctional PBMCs after 7 days of treatment ([2]; Part 1, 5‐mg cohort, baseline mean 3.2): 3.4%
Mean ∆Ψm after 7 days of treatment ([2]; Part 1, 5‐mg cohort, baseline mean 2956): 2948
Mean percentage of dysfunctional PBMCs after 7 days of treatment ([2]; Part 1, 15‐mg cohort, baseline mean 4.3): 3.8%
Mean ∆Ψm after 7 days of treatment ([2]; Part 1, 15‐mg cohort, baseline mean 3,316): 3,282
Mean percentage of dysfunctional PBMCs after 7 days of treatment ([2]; Part 1, 25‐mg cohort, baseline mean 3.2): 3.4%
Mean ∆Ψm after 7 days of treatment ([2]; Part 1, 25‐mg cohort, baseline mean 3715): 5279
Mitochondrial membrane potential (Delta psi), contrast vs placebo (95% CI) [2, 12]: 1065.4 (−495.2, 2626.0) P = .17
Percentage of dysfunctional PMBCs, contrast vs placebo (95% CI) [2, 12]: −0.75 (−3.93, 2.42) P = .62%
Percentage of dysfunctional PMBCs, LS mean [2, 13]: 4.08%
Mitochondrial membrane potential (Delta psi), LS mean [2, 13]: 4090.47
Mean percentage of dysfunctional PBMCs after 28 days of treatment ([2]; Part 2, active group 25 mg, baseline mean 4.6): 4.2%
Mean ∆Ψm after 28 days of treatment ([2]; Part 2, active group 25 mg, baseline mean 3770): 4124
Effect on ∆Ψm values and half maximal inhibitory concentration values for carvedilol and verapamil [3]: no effect
Effect on motor function [4]: no effect
Attenuation of MPTP‐induced dopamine depletion ([5]; MPTP‐treated mice, single dose of 4 mg/kg): 40%
Neuroprotection in the striatum ([5]; acute MPTP model, peripheral administration at 5 mg/kg, ref not given): sufficient to achieve neuroprotection
Effect in MPTP‐induced mouse model of Parkinson's disease ([5]; given systemically): effective in attenuating injury and improving neurotransmitter release
Infarct size and myocardial lipid peroxidation [6]: significantly reduced
Cell viability and apoptosis [7]: improved cell viability and reduced apoptosis
